# Test results as given in ChEMBL document CHEMBL4396880, “Development of Small-Molecules Targeting Receptor Activator of Nuclear Factor-κB Ligand (RANKL)-Receptor Activator of Nuclear Factor-κB (RANK) Protein-Protein Interaction by Structure-Based Virtual Screening and Hit Optimization” (J Med Chem, 2019).
# pIC50, pKd: −log10 of the molar value. Calls of active or inactive are those of the source. The calls are words filed in the database; no cut-off is given here.
# What was measured:
# [1] = target: T1, Tumor necrosis factor ligand superfamily member 11 (Homo sapiens) (UniProt O14788); assay: (§1) Inhibition of RANK binding to human RANKL measured after 1 h by surface plasmon resonance analysis
# T1 sequence (whole entry): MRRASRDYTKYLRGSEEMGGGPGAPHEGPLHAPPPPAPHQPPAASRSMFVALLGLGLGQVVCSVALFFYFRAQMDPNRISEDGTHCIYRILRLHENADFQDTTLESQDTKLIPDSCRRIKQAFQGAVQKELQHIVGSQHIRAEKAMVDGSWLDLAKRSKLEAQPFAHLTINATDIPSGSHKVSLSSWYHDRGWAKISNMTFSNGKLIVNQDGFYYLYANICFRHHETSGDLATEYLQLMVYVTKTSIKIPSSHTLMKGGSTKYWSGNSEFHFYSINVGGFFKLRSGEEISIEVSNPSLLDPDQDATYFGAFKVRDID
# [2] = target: T2, Tumor necrosis factor ligand superfamily member 11 (Homo sapiens, UniProt O14788); assay: as §1
# T2 sequence (O14788 whole entry): T1 sequence (whole entry)
# [3] = target: T3, Tumor necrosis factor ligand superfamily member 11/11A (Mus musculus) (UniProt O35235+O35305); assay: (§2) Inhibition of RANKL-RANK protein-protein interaction in C57/BL6 mouse bone marrow macrophage assessed as suppression of M-CSF/mRANKL-induced osteoclast differentiation by measuring decrease in multinucleated TRAP+ cells at 5 uM supplemented with fresh medium containing compounds every 2 days for 5 to 6 days by TRAP staining-based microscopic analysis relative to control; type: cell-based
# Procedure, shortened: (§3)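 Bone marrow macrophages were exposed to the test compound at the indicated concentrations for 5 days under M-CSF/RANKL stimulation. TRAP-positive multinucleated cells were then counted as the measure of osteoclast formation.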
# [4] = target: T3, Tumor necrosis factor ligand superfamily member 11/11A (Mus musculus); assay: Inhibition of RANKL-RANK protein-protein interaction in C57/BL6 mouse bone marrow macrophage assessed as suppression of M-CSF/mRANKL-induced osteoclastogenesis by measuring reduction in NFATc1 mRNA level measured after 3 days by Trizol-reagent-based qRT-PCR analysis
# Procedure, shortened: (§4)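 BMMs were treated with graded compound concentrations during RANKL-driven osteoclastogenesis. On day 3 of culture, NFATc1, TRAP and cathepsin K transcripts were quantified by real-time PCR.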
# [5] = system: BMDM; assay: Cytotoxicity against M-CSF-stimulated C57/BL6 mouse bone marrow macrophages assessed as reduction in cell viability up to 10 uM measured after 2 days by MTT assay; type: cell-based; conditions: 48 h
# [6] = target: T4, Tumor necrosis factor ligand superfamily member 11/11A (Mus musculus, UniProt O35235+O35305); assay: as §2, with “cells” for “cells at 5 uM”, “analysis” for “analysis relative to control”; type: cell-based; procedure, shortened: as §3
# T4 sequence (O35235 whole entry): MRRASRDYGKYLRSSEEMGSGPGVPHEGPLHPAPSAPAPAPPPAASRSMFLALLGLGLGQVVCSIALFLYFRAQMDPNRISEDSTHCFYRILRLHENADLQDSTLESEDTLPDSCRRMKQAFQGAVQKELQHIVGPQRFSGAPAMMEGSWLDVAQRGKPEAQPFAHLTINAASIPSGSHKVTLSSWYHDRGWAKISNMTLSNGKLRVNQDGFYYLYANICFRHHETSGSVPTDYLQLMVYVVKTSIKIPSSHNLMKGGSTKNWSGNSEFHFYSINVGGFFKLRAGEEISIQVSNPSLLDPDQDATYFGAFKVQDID
# T4 sequence (O35305 whole entry): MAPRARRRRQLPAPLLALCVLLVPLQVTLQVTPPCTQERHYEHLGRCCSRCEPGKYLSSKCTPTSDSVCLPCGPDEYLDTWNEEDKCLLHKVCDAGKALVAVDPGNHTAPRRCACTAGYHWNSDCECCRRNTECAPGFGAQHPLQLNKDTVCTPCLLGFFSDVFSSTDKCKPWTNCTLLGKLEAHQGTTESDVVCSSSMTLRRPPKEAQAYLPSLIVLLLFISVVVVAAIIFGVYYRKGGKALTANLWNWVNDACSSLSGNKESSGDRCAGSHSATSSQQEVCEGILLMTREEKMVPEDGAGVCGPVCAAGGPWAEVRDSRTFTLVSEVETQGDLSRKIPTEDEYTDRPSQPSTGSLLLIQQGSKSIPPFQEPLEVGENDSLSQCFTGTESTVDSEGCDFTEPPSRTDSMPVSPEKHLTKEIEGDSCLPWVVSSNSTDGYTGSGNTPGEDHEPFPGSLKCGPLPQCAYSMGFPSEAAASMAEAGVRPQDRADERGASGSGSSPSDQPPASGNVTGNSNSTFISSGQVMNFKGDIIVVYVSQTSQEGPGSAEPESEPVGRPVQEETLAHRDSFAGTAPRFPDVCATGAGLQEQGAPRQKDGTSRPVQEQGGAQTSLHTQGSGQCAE
# [7] = target: T3, Tumor necrosis factor ligand superfamily member 11/11A (Mus musculus); assay: as above; type: cell-based; procedure, shortened: as §3
# [8] = target: T3, Tumor necrosis factor ligand superfamily member 11/11A (Mus musculus); assay: Inhibition of RANKL-RANK protein-protein interaction in C57/BL6 mouse bone marrow macrophage assessed as suppression of M-CSF/mRANKL-induced osteoclastogenesis by measuring reduction in TRAP activity at 5 uM measured after 3 days by colorimetric assay relative to control
# Procedure, shortened: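 BMMs were incubated with the test compound at 5 μM, together with RANKL (50 ng/mL) and M-CSF (20 ng/mL), for 3 days. Osteoclastogenesis was then read out as tartrate-resistant acid phosphatase (TRAP) activity.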
# [9] = target: T3, Tumor necrosis factor ligand superfamily member 11/11A (Mus musculus); assay: Inhibition of RANKL-RANK protein-protein interaction in C57/BL6 mouse bone marrow macrophage assessed as suppression of M-CSF/mRANKL-induced osteoclastogenesis by measuring reduction in cathepsin K mRNA level measured after 3 days by Trizol-reagent-based qRT-PCR analysis; procedure, shortened: as §4
# [10] = target: T3, Tumor necrosis factor ligand superfamily member 11/11A (Mus musculus); assay: Inhibition of RANKL-RANK protein-protein interaction in C57/BL6 mouse bone marrow macrophage assessed as suppression of M-CSF/mRANKL-induced osteoclastogenesis by measuring reduction in TRAP mRNA level measured after 3 days by Trizol-reagent-based qRT-PCR analysis; procedure, shortened: as §4
# [11] = target: T3, Tumor necrosis factor ligand superfamily member 11/11A (Mus musculus); assay: as §2, with “at 10” for “at 5”; type: cell-based; procedure, shortened: as §3
# [12] = target: T2, Tumor necrosis factor ligand superfamily member 11; assay: Binding affinity to human RANKL by surface plasmon resonance analysis
# [13] = target: T3, Tumor necrosis factor ligand superfamily member 11/11A (Mus musculus); assay: Inhibition of RANKL-RANK protein-protein interaction in C57/BL6 mouse bone marrow macrophage assessed as suppression of M-CSF/mRANKL-induced osteoclastogenesis by measuring reduction in NFATc1 expression measured after 3 days by Western blot analysis
# [14] = Cytotoxicity against M-CSF-stimulated C57/BL6 mouse bone marrow macrophages assessed as cell viability at 10 uM measured after 2 days by MTT assay (reference value: 100%); type: cell-based; conditions: M-CSF-stimulated bone marrow macrophages (BMDM), read-out: Activity
# [15] = target: T3, Tumor necrosis factor ligand superfamily member 11/11A (Mus musculus); assay: as §2, with “nuclei number of F-actin ring formation” for “multinucleated TRAP+ cells”, “rhodamine phalloidin/DAPI” for “TRAP”, “analysis” for “analysis relative to control”; type: protein assay
# [16] = target: T3, Tumor necrosis factor ligand superfamily member 11/11A (Mus musculus); assay: Inhibition of RANKL-RANK protein-protein interaction in C57/BL6 mouse bone marrow macrophage assessed as suppression of M-CSF/mRANKL-induced osteoclastogenesis by measuring reduction in NFATc1 mRNA level at 2.5 uM measured after 3 days by Trizol-reagent-based qRT-PCR analysis; procedure, shortened: as §4
# [17] = target: T3, Tumor necrosis factor ligand superfamily member 11/11A (Mus musculus); assay: as §2, with “analysis” for “analysis relative to control”; type: cell-based; procedure, shortened: as §3
# [18] = target: T3, Tumor necrosis factor ligand superfamily member 11/11A (Mus musculus); assay: Inhibition of RANKL-RANK protein-protein interaction in C57/BL6 mouse bone marrow macrophage assessed as suppression of M-CSF/mRANKL-induced osteoclastogenesis by measuring reduction in c-fos expression measured after 3 days by Western blot analysis
# [19] = target: T3, Tumor necrosis factor ligand superfamily member 11/11A (Mus musculus); assay: Inhibition of RANKL-RANK protein-protein interaction in C57/BL6 mouse bone marrow macrophage assessed as suppression of M-CSF/mRANKL-induced osteoclastogenesis by measuring reduction in cathepsin K mRNA level at 2.5 uM measured after 3 days by Trizol-reagent-based qRT-PCR analysis; procedure, shortened: as §4
# [20] = target: T3, Tumor necrosis factor ligand superfamily member 11/11A (Mus musculus); assay: as §2, with “nuclei size of F-actin ring formation” for “multinucleated TRAP+ cells”, “rhodamine phalloidin/DAPI” for “TRAP”, “analysis” for “analysis relative to control”; type: protein assay
# [21] = target: T3, Tumor necrosis factor ligand superfamily member 11/11A (Mus musculus); assay: Inhibition of RANKL-RANK protein-protein interaction in C57/BL6 mouse bone marrow macrophage assessed as suppression of M-CSF/mRANKL-induced bone resorption at 1 to 5 uM measured after 2 days by toluidine blue staining-based confocal microscopic analysis
# [22] = target: Tumor necrosis factor (Homo sapiens, UniProt P01375); assay: Binding affinity to human TNFalpha by surface plasmon resonance analysis
# [23] = target: T3, Tumor necrosis factor ligand superfamily member 11/11A (Mus musculus); assay: Inhibition of RANKL-RANK protein-protein interaction in C57/BL6 mouse bone marrow macrophage assessed as suppression of M-CSF/mRANKL-induced osteoclastogenesis by measuring reduction in TRAP mRNA level at 2.5 uM measured after 3 days by Trizol-reagent-based qRT-PCR analysis; procedure, shortened: as §4
# Chain of Tumor necrosis factor (P01375 whole entry): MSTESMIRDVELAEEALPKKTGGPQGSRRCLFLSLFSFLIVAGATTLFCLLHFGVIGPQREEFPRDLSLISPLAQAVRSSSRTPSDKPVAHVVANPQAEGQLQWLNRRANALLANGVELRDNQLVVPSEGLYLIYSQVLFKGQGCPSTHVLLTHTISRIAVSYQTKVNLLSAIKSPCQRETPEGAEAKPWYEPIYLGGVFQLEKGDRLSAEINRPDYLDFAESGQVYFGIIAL
smiles,measurement,setting,value
Cc1cccc(C)c1NC(=O)C(Cc1c[nH]c2ccccc12)NC(=O)OCc1ccccc1 (racemic),inhibition,[1],Dose-dependent effect
same,pIC50,[2],4.58
same,inhibition,[3],50%
same,inhibition,[4],Dose-dependent effect
same,Activity,[5],Non-Toxic
same,pIC50,[6],5.18
same,inhibition,[7],Dose-dependent effect
same,inhibition,[8],54.9 to 68.4%
same,inhibition,[9],Dose-dependent effect
same,inhibition,[10],Dose-dependent effect
same,inhibition,[11],93.3%
same,pKd,[12],5.01
Cc1cccc(C)c1NC(=O)C(Cc1c[nH]c2ccccc12)NCCCc1ccccc1 (racemic),inhibition,[13],Dose-dependent effect
same,"viability at 48 h, 10 µM",[14],110%
same,inhibition,[7],Dose-dependent effect
same,inhibition,[15],Dose-dependent effect
same,inhibition,[16],Active
same,inhibition,[8],92.9%
same,inhibition,[17],100%
same,inhibition,[18],Dose-dependent effect
same,inhibition,[19],Active
same,inhibition,[20],Dose-dependent effect
same,inhibition,[21],Active
same,pKd,[22],4.03
same,inhibition,[23],Active
same,pKd,[12],6.21
